Measurements as given in article PMC11847724 (Neoplasia (New York, N.Y.), 2025).
Like-named read-outs stand apart in the source and are kept apart here.

Tests used:
[1] = tested on: participants with advanced or metastatic solid tumors; assay type: in vivo, human
Summary of the method: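 Open-label, first-in-human 3 + 3 escalation in adults with recurrent, locally advanced or metastatic solid tumors lacking standard therapy. Test compound was given orally once daily from 25 up to 700 mg/day (modified Fibonacci steps) in 28-day cycles for 6 to 8 cycles, with no intrapatient escalation. The safety population was everyone dosed at least once. AEs were coded by MedDRA and graded by NCI CTCAE v4.03. DLT was assessed in cycle 1, and MTD was the highest dose with DLT in under one-third of a cohort.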

[2] = tested on: advanced or metastatic solid tumors; experiment: Tumor response by RECIST v1.1; assay type: in vivo, human; conditions: RECIST v1.1, all doses
Summary of the method: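 Participants received daily oral test compound at 25 to 700 mg/day in 28-day cycles. Best observed response was listed per participant without statistical analysis.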

[3] = tested on: ALK- and FAK-driven xenograft models; conditions: multiple ALK- and FAK-driven xenograft models ref 9, 10; cited from earlier work
[4] = all tested species ref 9; cited from earlier work

CNC(=O)c1ccccc1Nc1nc(Nc2ccc3c(c2OC)CCC[C@H](N2CCN(CCO)CC2)C3)ncc1Cl [ESK-440]
AE: Pyrexia ([1]; 350 mg/day (n = 4)): 1 (25) Number (%) of participants | AE: Vomiting ([1]; 350 mg/day (n = 4)): 1 (25) Number (%) of participants | Any AE ([1]; 350 mg/day (n = 4)): 4 (100) Number (%) of participants | Deaths ([1]; 350 mg/day (n = 4)): 0 Number (%) of participants | Grade 3-5 AE ([1]; 350 mg/day (n = 4)): 2 (50) Number (%) of participants | Other serious AEs ([1]; 350 mg/day (n = 4)): 1 (25) Number (%) of participants | Treatment-related AE ([1]; 350 mg/day (n = 4)): 3 (75) Number (%) of participants | Withdrawn from treatment due to AE ([1]; 350 mg/day (n = 4)): 1 (25) Number (%) of participants | AE: Cough ([1]; 500 mg/day (n = 6)): 1 (17) Number (%) of participants | AE: Decreased appetite ([1]; 500 mg/day (n = 6)): 2 (33) Number (%) of participants | AE: Diarrhea ([1]; 500 mg/day (n = 6)): 2 (33) Number (%) of participants | AE: Edema peripheral ([1]; 500 mg/day (n = 6)): 0 Number (%) of participants | AE: Fatigue ([1]; 500 mg/day (n = 6)): 2 (33) Number (%) of participants | AE: Nausea ([1]; 500 mg/day (n = 6)): 5 (83) Number (%) of participants | AE: Pyrexia ([1]; 500 mg/day (n = 6)): 2 (33) Number (%) of participants | AE: Vomiting ([1]; 500 mg/day (n = 6)): 5 (83) Number (%) of participants | Any AE ([1]; 500 mg/day (n = 6)): 6 (100) Number (%) of participants | Deaths ([1]; 500 mg/day (n = 6)): 0 Number (%) of participants | Grade 3-5 AE ([1]; 500 mg/day (n = 6)): 1 (17) Number (%) of participants | Other serious AEs ([1]; 500 mg/day (n = 6)): 1 (17) Number (%) of participants | Treatment-related AE ([1]; 500 mg/day (n = 6)): 5 (83) Number (%) of participants | Withdrawn from treatment due to AE ([1]; 500 mg/day (n = 6)): 2 (33) Number (%) of participants | participants reporting a DLT ([1]; 500 mg/day treatment group): 1 participants | AE: Cough ([1]; 700 mg/day (n = 5)): 0 Number (%) of participants | AE: Decreased appetite ([1]; 700 mg/day (n = 5)): 2 (40) Number (%) of participants | AE: Diarrhea ([1]; 700 mg/day (n = 5)): 1 (20) Number (%) of participants | AE: Edema peripheral ([1]; 700 mg/day (n = 5)): 1 (20) Number (%) of participants | AE: Fatigue ([1]; 700 mg/day (n = 5)): 4 (80) Number (%) of participants | AE: Nausea ([1]; 700 mg/day (n = 5)): 5 (100) Number (%) of participants | AE: Pyrexia ([1]; 700 mg/day (n = 5)): 0 Number (%) of participants | AE: Vomiting ([1]; 700 mg/day (n = 5)): 3 (60) Number (%) of participants | Any AE ([1]; 700 mg/day (n = 5)): 5 (100) Number (%) of participants | Deaths ([1]; 700 mg/day (n = 5)): 1 (20) Number (%) of participants | Grade 3-5 AE ([1]; 700 mg/day (n = 5)): 4 (80) Number (%) of participants | Other serious AEs ([1]; 700 mg/day (n = 5)): 0 Number (%) of participants | Treatment-related AE ([1]; 700 mg/day (n = 5)): 5 (100) Number (%) of participants | Withdrawn from treatment due to AE ([1]; 700 mg/day (n = 5)): 2 (40) Number (%) of participants | participants reporting a DLT ([1]; 700 mg/day treatment group): 2 participants | deaths considered by investigators related to ESK-440 ([1]; 4 deaths during study): None | AE cough ([1]; Overall (N = 32)): 16% | AE decreased appetite ([1]; Overall (N = 32)): 28% | AE diarrhea ([1]; Overall (N = 32)): 25% | AE fatigue ([1]; Overall (N = 32)): 53% | AE nausea ([1]; Overall (N = 32)): 53% | AE peripheral edema ([1]; Overall (N = 32)): 16% | AE pyrexia ([1]; Overall (N = 32)): 19% | AE vomiting ([1]; Overall (N = 32)): 38% | AE: Cough ([1]; Overall (N = 32)): 5 (16) Number (%) of participants | AE: Decreased appetite ([1]; Overall (N = 32)): 9 (28) Number (%) of participants | AE: Diarrhea ([1]; Overall (N = 32)): 8 (25) Number (%) of participants | AE: Edema peripheral ([1]; Overall (N = 32)): 5 (16) Number (%) of participants | AE: Fatigue ([1]; Overall (N = 32)): 17 (53) Number (%) of participants | AE: Nausea ([1]; Overall (N = 32)): 17 (53) Number (%) of participants | AE: Pyrexia ([1]; Overall (N = 32)): 6 (19) Number (%) of participants | AE: Vomiting ([1]; Overall (N = 32)): 12 (38) Number (%) of participants | Any AE ([1]; Overall (N = 32)): 31 (97) Number (%) of participants | Deaths ([1]; Overall (N = 32)): 4 (13) Number (%) of participants | Grade 3-5 AE ([1]; Overall (N = 32)): 15 (47) Number (%) of participants | Other serious AEs ([1]; Overall (N = 32)): 9 (28) Number (%) of participants | Withdrawn from treatment due to AE ([1]; Overall (N = 32)): 7 (22) Number (%) of participants | at least 1 AE ([1]; Overall (N = 32)): 97% | deaths reported during the study ([1]; Overall (N = 32)): 4 | grade 3+ AEs ([1]; Overall (N = 32)): 47% | withdrew from treatment due to AEs ([1]; Overall (N = 32)): 22% | nature of the DLT ([1]; all 3 cases, considered related to ESK-440): grade 3 nausea | participants reporting a DLT ([1]; all dose groups): Three | changes in vital signs, ECG findings, physical exam findings, pulmonary function tests ([1]; during the study): no clinically significant changes | decline in ECOG performance status ([1]; from baseline): 13 participants | QTcF value meeting protocol-defined DLT criterion (>500 msec) ([1]; in vivo): No patient | no change from baseline in ECOG performance status ([1]; in vivo): Nineteen | SAEs considered related to ESK-440 ([1]; of SAEs in nine participants, nausea): 1 | maximum tolerated dose (MTD) ([1]; oral, 28-day cycle, DLT in cycle 1): 500 mg/day | best overall response: stable disease [2]: 7 participants | complete or partial response [2]: No participant | antitumor efficacy [3]: dose-dependent antitumor efficacy | oral bioavailability [4]: acceptable
